Experimental data published in ChEMBL document CHEMBL2417469, “Synthesis of novel analogs of 2-pyrazoline obtained from [(7-chloroquinolin-4-yl)amino]chalcones and hydrazine as potential antitumor and antimalarial agents” (Eur J Med Chem, 2013).

Key:
Assay type in all cases: functional
MDA-MB-468 = test: Cytotoxicity against human MDA-MB-468 cells after 48 hrs by SRB assay; conditions: MDA-MB-468, 48 h
Method in brief: (§1)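 NCI 60-cell-line screen. Cells preincubated 24 h at 37 °C, 5% CO2; time-zero plates TCA-fixed. Compounds dissolved in DMSO and tested at five concentrations (100, 10, 1.0, 0.1, 0.01 µM) for 48 h continuous exposure. Adherent cells fixed with cold TCA (10% final), then SRB stained; absorbance at 515 nm. GI50, TGI and LC50 calculated from growth relative to time-zero and untreated controls.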

BT-549 = test: Cytotoxicity against human BT549 cells after 48 hrs by SRB assay; conditions: BT-549, 48 h; method in brief: as §1
Hs-578T = test: Cytotoxicity against human Hs578T cells after 48 hrs by SRB assay; method in brief: as §1
MCF7 = test: Cytotoxicity against human MCF7 cells after 48 hrs by SRB assay; conditions: MCF7, 48 h; method in brief: as §1
MDA-MB-231 = test: Cytotoxicity against human MDA-MB-231 cells after 48 hrs by SRB assay; conditions: MDA-MB-231, 48 h; method in brief: as §1
DU-145 = test: Cytotoxicity against human DU145 cells after 48 hrs by SRB assay; conditions: DU-145, 48 h; method in brief: as §1
UO-31 = test: Cytotoxicity against human UO31 cells after 48 hrs by SRB assay; conditions: UO-31, 48 h
Method in brief: (§2)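 NCI 60-cell screen. Cells grew 24 h (37 °C, 5% CO2) before compound was added. Compounds were in DMSO and diluted in medium with gentamicin, then tested at five levels (100, 10, 1.0, 0.1, 0.01 µM) with 48 h continuous exposure. Adherent cells were fixed with TCA (10% final) and stained with 0.4% SRB, absorbance read at 515 nm. A time-zero plate was included. LC50 is the concentration giving 50% loss of protein relative to time zero.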

PC-3 = test: Cytotoxicity against human PC3 cells after 48 hrs by SRB assay; conditions: PC-3, 48 h; method in brief: as §1
SN12C = test: Cytotoxicity against human SN12C cells after 48 hrs by SRB assay; method in brief: as §1
786-0 = test: Cytotoxicity against human 786-0 cells after 48 hrs by SRB assay; conditions: 786-0, 48 h; method in brief: as §1
NCI/ADR-RES = test: Cytotoxicity against human NCI/ADR-RES cells after 48 hrs by SRB assay; method in brief: as §1
OVCAR-4 = test: Cytotoxicity against human OVCAR4 cells after 48 hrs by SRB assay; conditions: OVCAR-4, 48 h; method in brief: as §1
OVCAR-3 = test: Cytotoxicity against human OVCAR3 cells after 48 hrs by SRB assay; conditions: OVCAR-3, 48 h; method in brief: as §1
IGROV-1 = test: Cytotoxicity against human IGROV1 cells after 48 hrs by SRB assay; conditions: IGROV-1, 48 h; method in brief: as §1
UACC-62 = test: Cytotoxicity against human UACC62 cells after 48 hrs by SRB assay; conditions: UACC-62, 48 h; method in brief: as §2
UACC-257 = test: Cytotoxicity against human UACC257 cells after 48 hrs by SRB assay; conditions: UACC-257, 48 h; method in brief: as §2
SK-MEL-5 = test: Cytotoxicity against human SK-MEL-5 cells after 48 hrs by SRB assay; conditions: SK-MEL-5, 48 h; method in brief: as §1
MDA-MB-435 = test: Cytotoxicity against human MDA-MB-435 cells after 48 hrs by SRB assay; conditions: MDA-MB-435, 48 h; method in brief: as §1
M14 = test: Cytotoxicity against human M14 cells after 48 hrs by SRB assay; conditions: M14, 48 h; method in brief: as §1
LOX IMVI = test: Cytotoxicity against human LOXIMVI cells after 48 hrs by SRB assay; method in brief: as §1
SNB-75 = test: Cytotoxicity against human SNB75 cells after 48 hrs by SRB assay; conditions: SNB-75, 48 h; method in brief: as §2
SNB-19 = test: Cytotoxicity against human SNB19 cells after 48 hrs by SRB assay; conditions: SNB-19, 48 h; method in brief: as §2
SF-268 = test: Cytotoxicity against human SF268 cells after 48 hrs by SRB assay; conditions: SF-268, 48 h; method in brief: as §1
KM12 = test: Cytotoxicity against human KM12 cells after 48 hrs by SRB assay; conditions: KM12, 48 h; method in brief: as §1
HCT-15 = test: Cytotoxicity against human HCT15 cells after 48 hrs by SRB assay; conditions: HCT-15, 48 h; method in brief: as §1
HCC 2998 = test: Cytotoxicity against human HCC2998 cells after 48 hrs by SRB assay; conditions: HCC 2998, 48 h; method in brief: as §1
NCI-H460 = test: Cytotoxicity against human NCI-H460 cells after 48 hrs by SRB assay; conditions: NCI-H460, 48 h; method in brief: as §1
NCI-H226 = test: Cytotoxicity against human NCI-H226 cells after 48 hrs by SRB assay; conditions: NCI-H226, 48 h; method in brief: as §1
NCI-H23 = test: Cytotoxicity against human NCI-H23 cells after 48 hrs by SRB assay; conditions: NCI-H23, 48 h; method in brief: as §1
HOP-92 = test: Cytotoxicity against human HOP92 cells after 48 hrs by SRB assay; conditions: HOP-92, 48 h; method in brief: as §1
HOP-62 = test: Cytotoxicity against human HOP62 cells after 48 hrs by SRB assay; conditions: HOP-62, 48 h; method in brief: as §1
[1] = Cytotoxicity against human EKVX cells after 48 hrs by SRB assay; method in brief: as §1
A549 = test: Cytotoxicity against human A549/ATCC cells after 48 hrs by SRB assay; conditions: A549, 48 h; method in brief: as §1
HL-60(TB) = test: Cytotoxicity against human HL-60(TB) cells after 48 hrs by SRB assay; conditions: HL-60, 48 h; method in brief: as §1
[2] = read-out: LC50 (the source's name)

Compound: O=CN1N=C(c2ccc(Nc3ccnc4cc(Cl)ccc34)cc2)CC1c1ccccc1 (stereo not drawn)
- GI50 (MDA-MB-468): 0.98 µM
- LC50 (MDA-MB-468): 10 µM
- GI50 (BT-549): 3.81 µM
- LC50 (50% net cell kill vs time zero) (BT-549): 53.8 µM
- GI50 (Hs-578T): 3.77 µM
- LC50 (50% net cell kill) (Hs-578T): > 100 µM
- GI50 (MCF7): 3.42 µM
- CC50 (MCF7; [2]): > 100 µM
- GI50 (MDA-MB-231): 2.43 µM
- LC50 (concentration killing 50% of cells present at time zero) (MDA-MB-231): > 100 µM
- GI50 (DU-145): 3.8 µM
- LC50 (concentration killing 50% of cells) (DU-145): > 100 µM
- GI50 (UO-31): 3.81 µM
- LC50 (UO-31): > 100 µM
- GI50 (PC-3): 4.76 µM
- LC50 (PC-3): > 100 µM
- GI50 (SN12C): 3.8 µM
- LC50 (50% net cell kill relative to time zero) (SN12C): > 100 µM
- GI50 (786-0): 3.36 µM
- LC50 (786-0): 98.4 µM
- GI50 (NCI/ADR-RES): 2.69 µM
- CC50 (NCI/ADR-RES; [2]): > 100 µM
- GI50 (OVCAR-4): 3.88 µM
- LC50 (OVCAR-4): > 100 µM
- GI50 (OVCAR-3): 2.78 µM
- LC50 (OVCAR-3): 43.2 µM
- GI50 (IGROV-1): 9.36 µM
- LC50 (concentration killing 50% of cells relative to time zero) (IGROV-1): > 100 µM
- GI50 (UACC-62): 1.55 µM
- CC50 (UACC-62; [2]): 17.4 µM
- GI50 (UACC-257): 10.1 µM
- LC50 (UACC-257): > 100 µM
- GI50 (SK-MEL-5): 1.38 µM
- LC50 (concentration killing 50% of cells present at time zero) (SK-MEL-5): 11.2 µM
- GI50 (MDA-MB-435): 1.59 µM
- LC50 (MDA-MB-435): > 100 µM
- GI50 (M14): 4.12 µM
- CC50 (M14; [2]): > 100 µM
- GI50 (LOX IMVI): 1.61 µM
- LC50 (LOX IMVI): 6.88 µM
- GI50 (SNB-75): 5.03 µM
- LC50 (50% net cell kill) (SNB-75): > 100 µM
- GI50 (SNB-19): 5.13 µM
- LC50 (SNB-19): > 100 µM
- GI50 (SF-268): 3.96 µM
- LC50 (SF-268): > 100 µM
- GI50 (KM12): 3.41 µM
- LC50 (concentration killing 50% of cells) (KM12): > 100 µM
- GI50 (HCT-15): 2.54 µM
- LC50 (concentration killing 50% of cells relative to time zero) (HCT-15): > 100 µM
- GI50 (HCC 2998): 3.5 µM
- LC50 (HCC 2998): > 100 µM
- GI50 (NCI-H460): 3.96 µM
- LC50 (NCI-H460): > 100 µM
- GI50 (NCI-H226): 5.22 µM
- LC50 (50% lethal concentration) (NCI-H226): > 100 µM
- GI50 (NCI-H23): 3.64 µM
- CC50 (NCI-H23; [2]): > 100 µM
- GI50 (HOP-92): 4.28 µM
- LC50 (concentration killing 50% of cells) (HOP-92): > 100 µM
- GI50 (HOP-62): 5.26 µM
- LC50 (50% lethal concentration) (HOP-62): > 100 µM
- GI50 [1]: 4.94 µM
- LC50 [1]: > 100 µM
- GI50 (A549): 4.05 µM
- CC50 (A549; [2]): > 100 µM
- GI50 (HL-60(TB)): 2.66 µM
- CC50 (HL-60(TB); [2]): 72.5 µM
